In ChEMBL document CHEMBL4689842, “EUbOPEN Chemogenomics Library wave 1” (2021):
“And” between values parts separate entries of the source, which are not always exact repeats. Equal values may be shown once.

Test system: HEK-293T
Assay: Multiplex assay against HEK293T;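 as to Population Tubulin-Different-Phenotype (%): share of the cells with healthy nuclei that show this phenotype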
Assay type: toxicity, cell-based
Settings: human
How it was run: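 Live cells were stained at seeding with Hoechst33342, BioTracker Green Microtubule Cytoskeleton Dye, MitoTracker Red and Annexin V Alexa Fluor 680. Following compound addition, they were imaged on a CQ1 microscope at 37°C and 5% CO2 and gated by CellPathfinder machine learning into Hoechst high-intensity objects or normal cells, with normal cells split into healthy, pyknosed or fragmented nuclei and pyknosed cells into mitotic or apoptotic. Tubulin, mitochondrial-mass and membrane-permeability phenotypes are per cents of healthy-nucleus cells.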

[1] = 12 h, 1 µM, compound concentration 1 uM, replicate 1
[2] = 12 h, 1 µM, compound concentration 1 uM, replicate 2
[3] = 12 h, 10 µM, compound concentration 10 uM, replicate 1
[4] = 12 h, 10 µM, compound concentration 10 uM, replicate 2
[5] = 24 h, 1 µM, compound concentration 1 uM, replicate 1
[6] = 24 h, 1 µM, compound concentration 1 uM, replicate 2
[7] = 24 h, 10 µM, compound concentration 10 uM, replicate 1
[8] = 24 h, 10 µM, compound concentration 10 uM, replicate 2
[9] = 48 h, 10 µM, compound concentration 10 uM, replicate 1
[10] = 48 h, 10 µM, compound concentration 10 uM, replicate 2

## Cl.O=C(c1ccc(Nc2nccc(-c3cc4ccccc4s3)n2)cc1)N1CCC(N2CCCC2)CC1
[1]
  Population Apoptotic (%): 28%
  Population Fragmented Nuclei (%): 10%
  Population Healthy Nuclei (%): 59%
  Population Hoechst High Intensity Objects (%): 8%
  Population Membrane Permeable-Phenotype (%): 17%
  Population Mitochondria Different-Phenotype (%): 14%
  Population Mitotic Cells (%): 71%
  Population Normal (%): 91%
  Population Pyknosed Nuclei (%): 29%
  Population Tubulin-Different-Phenotype (%): 73%
  Total Cell Count: 657
[2]
  Population Apoptotic (%): 12%
  Population Fragmented Nuclei (%): 4%
  Population Healthy Nuclei (%): 89%
  Population Hoechst High Intensity Objects (%): 3%
  Population Membrane Permeable-Phenotype (%): 11%
  Population Mitochondria Different-Phenotype (%): 20%
  Population Mitotic Cells (%): 87%
  Population Normal (%): 96%
  Population Pyknosed Nuclei (%): 6%
  Population Tubulin-Different-Phenotype (%): 67%
  Total Cell Count: 1518
[3]
  Population Apoptotic (%): 32% and 71%
  Population Fragmented Nuclei (%): 13% and 26%
  Population Healthy Nuclei (%): 21% and 0%
  Population Hoechst High Intensity Objects (%): 17% and 23%
  Population Membrane Permeable-Phenotype (%): 4% and 0%
  Population Mitochondria Different-Phenotype (%): 66% and 100%
  Population Mitotic Cells (%): 67% and 28%
  Population Normal (%): 82% and 76%
  Population Pyknosed Nuclei (%): 65% and 72%
  Population Tubulin-Different-Phenotype (%): 75% and 100%
[4]
  Population Fragmented Nuclei (%): 3% and 9%
  Population Hoechst High Intensity Objects (%): 9% and 10%
  Population Membrane Permeable-Phenotype (%): 6%
  Population Mitochondria Different-Phenotype (%): 68% and 75%
  Population Normal (%): 90% and 89%
  Population Pyknosed Nuclei (%): 58% and 87%
  Population Tubulin-Different-Phenotype (%): 97%
[5]
  Population Apoptotic (%): 17%
  Population Fragmented Nuclei (%): 8%
  Population Healthy Nuclei (%): 79%
  Population Hoechst High Intensity Objects (%): 7%
  Population Membrane Permeable-Phenotype (%): 24%
  Population Mitochondria Different-Phenotype (%): 9%
  Population Mitotic Cells (%): 82%
  Population Normal (%): 92%
  Population Pyknosed Nuclei (%): 11%
  Population Tubulin-Different-Phenotype (%): 64%
  Total Cell Count: 845
[6]
  Population Apoptotic (%): 3%
  Population Fragmented Nuclei (%): 14%
  Population Healthy Nuclei (%): 82%
  Population Hoechst High Intensity Objects (%): 3%
  Population Membrane Permeable-Phenotype (%): 14%
  Population Mitochondria Different-Phenotype (%): 4%
  Population Mitotic Cells (%): 96%
  Population Normal (%): 96%
  Population Pyknosed Nuclei (%): 2%
  Population Tubulin-Different-Phenotype (%): 42%
  Total Cell Count: 2625
[7]
  Population Apoptotic (%): 80% and 55%
  Population Fragmented Nuclei (%): 24% and 18%
  Population Healthy Nuclei (%): 0% and 14%
  Population Hoechst High Intensity Objects (%): 28% and 19%
  Population Membrane Permeable-Phenotype (%): 0% and 8%
  Population Mitotic Cells (%): 19% and 44%
  Population Normal (%): 71% and 80%
  Population Pyknosed Nuclei (%): 75% and 67%
[8]
  Population Apoptotic (%): 58% and 99%
  Population Fragmented Nuclei (%): 7% and 14%
  Population Hoechst High Intensity Objects (%): 17% and 16%
  Population Membrane Permeable-Phenotype (%): 9%
  Population Mitochondria Different-Phenotype (%): 84% and 66%
  Population Normal (%): 82% and 83%
  Population Pyknosed Nuclei (%): 79% and 81%
  Population Tubulin-Different-Phenotype (%): 64% and 66%
[9]
  Population Apoptotic (%): 82%
  Population Fragmented Nuclei (%): 35%
  Population Healthy Nuclei (%): 0%
  Population Hoechst High Intensity Objects (%): 30%
  Population Membrane Permeable-Phenotype (%): 0%
  Population Mitochondria Different-Phenotype (%): 100%
  Population Mitotic Cells (%): 17%
  Population Normal (%): 69%
  Population Pyknosed Nuclei (%): 63%
  Population Tubulin-Different-Phenotype (%): 100%
  Total Cell Count: 159
[10]
  Population Apoptotic (%): 100%
  Population Fragmented Nuclei (%): 19%
  Population Healthy Nuclei (%): 4%
  Population Hoechst High Intensity Objects (%): 17%
  Population Membrane Permeable-Phenotype (%): 16%
  Population Mitochondria Different-Phenotype (%): 83%
  Population Mitotic Cells (%): 0%
  Population Normal (%): 82%
  Population Pyknosed Nuclei (%): 75%
  Population Tubulin-Different-Phenotype (%): 66%
  Total Cell Count: 146
